Measured values: ChEMBL document CHEMBL3526053, “Species-dependent uptake of glycylsarcosine but not oseltamivir in Pichia pastoris expressing the rat, mouse, and human intestinal peptide transporter PEPT1” (Drug Metab Dispos, 2012)

What was measured:
Format in all cases: ADME
[1] = target: T1, Solute carrier family 15 member 1 (Rattus norvegicus, UniProt P51574); experiment: Activity at rat recombinant PEPT1 expressed in Pichia pastoris GS115 assessed as non-saturable rate constant after 30s by dual-channel liquid scintillation counting analysis
T1 sequence (P51574 whole entry): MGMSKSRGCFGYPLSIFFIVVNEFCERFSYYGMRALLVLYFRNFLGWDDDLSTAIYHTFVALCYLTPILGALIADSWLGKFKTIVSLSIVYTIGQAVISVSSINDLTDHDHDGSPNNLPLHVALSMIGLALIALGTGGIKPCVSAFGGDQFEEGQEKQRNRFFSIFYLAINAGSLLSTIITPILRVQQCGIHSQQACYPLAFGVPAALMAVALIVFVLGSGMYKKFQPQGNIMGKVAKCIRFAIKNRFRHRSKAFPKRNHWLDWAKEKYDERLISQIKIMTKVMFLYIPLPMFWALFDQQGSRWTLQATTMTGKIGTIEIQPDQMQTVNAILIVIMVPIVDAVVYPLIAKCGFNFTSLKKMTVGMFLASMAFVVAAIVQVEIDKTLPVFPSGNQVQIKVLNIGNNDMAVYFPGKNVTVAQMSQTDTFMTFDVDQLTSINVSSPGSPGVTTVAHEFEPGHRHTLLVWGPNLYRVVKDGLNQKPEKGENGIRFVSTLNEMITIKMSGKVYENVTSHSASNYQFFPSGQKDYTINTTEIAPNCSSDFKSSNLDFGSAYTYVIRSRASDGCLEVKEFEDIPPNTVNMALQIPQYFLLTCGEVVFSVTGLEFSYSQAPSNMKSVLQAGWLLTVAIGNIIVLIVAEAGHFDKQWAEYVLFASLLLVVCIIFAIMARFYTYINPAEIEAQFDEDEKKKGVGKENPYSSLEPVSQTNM
Method in brief: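 [3H]GlySar concentration series 0.005-10 mM, 30-s uptake at 24°C in 100 mM potassium phosphate pH 6.5. Cells come from His+Mut+ GS115 transformants induced 20-24 h in methanol medium. Uptake is normalised to OD600. Data are fitted to Michaelis-Menten plus a first-order nonsaturable term (Kd), weighting unity. Parameters are mean ± SE (n=9).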

[2] = target: T2, Solute carrier family 15 member 1 (Mus musculus, UniProt Q9JIP7); experiment: Drug uptake in Pichia pastoris GS115 expressing mouse recombinant PEPT1 at 5 uM after 30s by dual-channel liquid scintillation counting analysis in presence of L-histidine relative to control; conditions: 0.5 min
T2 sequence (Q9JIP7 whole entry): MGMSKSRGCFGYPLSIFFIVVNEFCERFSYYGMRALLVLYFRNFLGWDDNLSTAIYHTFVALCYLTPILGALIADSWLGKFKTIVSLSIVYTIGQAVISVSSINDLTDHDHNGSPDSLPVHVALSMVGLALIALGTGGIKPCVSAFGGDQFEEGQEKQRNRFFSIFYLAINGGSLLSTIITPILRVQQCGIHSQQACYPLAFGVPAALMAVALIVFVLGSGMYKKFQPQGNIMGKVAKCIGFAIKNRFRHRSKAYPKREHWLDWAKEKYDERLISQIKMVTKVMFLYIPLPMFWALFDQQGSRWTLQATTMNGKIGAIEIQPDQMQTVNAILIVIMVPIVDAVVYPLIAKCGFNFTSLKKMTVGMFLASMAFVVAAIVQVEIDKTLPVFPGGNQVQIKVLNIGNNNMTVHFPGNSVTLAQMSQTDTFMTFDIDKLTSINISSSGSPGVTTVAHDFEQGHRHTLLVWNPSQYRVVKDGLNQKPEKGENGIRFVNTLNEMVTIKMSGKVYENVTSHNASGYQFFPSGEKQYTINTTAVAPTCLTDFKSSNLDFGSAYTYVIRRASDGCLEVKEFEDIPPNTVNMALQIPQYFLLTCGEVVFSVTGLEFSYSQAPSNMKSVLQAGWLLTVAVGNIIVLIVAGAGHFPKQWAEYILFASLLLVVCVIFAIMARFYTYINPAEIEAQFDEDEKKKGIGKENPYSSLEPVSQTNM
Method in brief: (§1)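 [3H]GlySar 5.0 µM final, 30-s uptake at 24°C in 100 mM potassium phosphate pH 6.5, with or without a potential inhibitor at 10 mM. Cells are methanol-induced transformants. Values are vector-subtracted and expressed as percent of buffer control. Mean ± SE (n=3). ANOVA with Dunnett's test.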

[3] = target: T3, PEPT1 (Rattus norvegicus, UniProt P51574); experiment: Drug uptake in Pichia pastoris GS115 expressing rat recombinant PEPT1 at 5 uM after 30s by dual-channel liquid scintillation counting analysis relative to vector control; conditions: read-out: FC
T3 sequence (P51574 whole entry): T1 sequence (P51574 whole entry)
Method in brief: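 Rat PEPT1 and vector-only (pPIC3.5K) GS115 yeast, methanol-induced 20-24 hr. Cells were washed and concentrated tenfold in 100 mM phosphate buffer pH 6.5. [3H]GlySar or [14C]oseltamivir final 5.0 µM, 24°C, 30 sec and 5 min. Nonspecific binding was measured at 0°C and zero time. Uptake is given as pmol/OD600 by scintillation counting. Mean ± SE, n=6.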

[4] = target: T4, PEPT1 (Mus musculus, UniProt Q9JIP7); experiment: Drug uptake in Pichia pastoris GS115 expressing mouse recombinant PEPT1 at 5 uM after 30s by dual-channel liquid scintillation counting analysis relative to vector control; conditions: read-out: FC
T4 sequence (Q9JIP7 whole entry): T2 sequence (Q9JIP7 whole entry)
Method in brief: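 5.0 µM radiolabelled substrate uptake for 30 s at 24°C in pH 6.5 phosphate buffer by induced transformants. Radioactivity is counted by liquid scintillation and normalised to OD600. Results are compared with pPIC3.5K vector-alone cells. Mean ± SE (n=6).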

[5] = target: T1, Solute carrier family 15 member 1; experiment: Drug uptake in Pichia pastoris GS115 expressing rat recombinant PEPT1 at 5 uM after 30s by dual-channel liquid scintillation counting analysis in presence of L-histidine relative to control; conditions: in vivo, 0.5 min; method in brief: as §1

Kd [1]: 2.21 uL/OD/min
Drug uptake [2]: 103%
uptake ratio at 0.5 min, 5 µM [3]: 136
uptake ratio at 0.5 min, 5 µM [4]: 61
Drug uptake [5]: 113%
SMILES: [3H]C(C(=O)O)N(C)C(=O)CN (stereo not given)
